CHO parental Ca: ATP-evoked calcium signal inhibitors, parental CHO, primary screen, counter-screen for OX1R antagonist project, cell-based, fluorescence, Fluo-8 calcium dye. AID 463079, 2010. inhibition, % at 5.6 µM. parental CHO-K1, ATP-induced calcium, Fluo-8 fluorescence. 330,000 tested, 0.63% active;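 active = inhibition above that plate's mean sample inhibition plus 3 SD, cut at about 26% in these data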
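Test system: untransfected parental CHO cell line; also added: ATP stimulus; dosing: 5.6 µM, single dose; signal: calcium-sensitive Fluo-8 fluorescence; measure: percent inhibition of ATP-evoked calcium rise, normalized to controls; benchmarks: low control ATP plus DMSO, high control DMSO only; replication: one well per compound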
TAAR1 ag: human TAAR1 agonists, primary screen, Fluo-8 calcium fluorescence, CHO RD-HGA16 cells. Trace amine-associated receptor 1 (Homo sapiens), Q96RJ0. vehicle wells 0%, saturating PEA agonist 100%. activation, % at 3 µM. 360,000 tested, 0.99% active;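 active = activation above the mean activation of all test compounds in the run plus 3 SD, cut at about 38% in these data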
Target sequence (Q96RJ0 whole entry, looked up): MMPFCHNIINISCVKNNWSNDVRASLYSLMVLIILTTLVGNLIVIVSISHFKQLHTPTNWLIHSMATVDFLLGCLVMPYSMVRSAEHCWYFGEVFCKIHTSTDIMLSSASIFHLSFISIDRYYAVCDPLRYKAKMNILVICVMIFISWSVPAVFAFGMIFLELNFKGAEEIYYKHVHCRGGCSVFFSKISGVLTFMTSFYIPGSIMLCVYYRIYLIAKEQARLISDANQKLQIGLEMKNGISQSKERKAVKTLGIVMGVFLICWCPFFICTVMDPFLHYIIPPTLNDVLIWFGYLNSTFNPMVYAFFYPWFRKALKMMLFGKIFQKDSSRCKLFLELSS
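Test system: RD-HGA16 (CHO) cells co-expressing Gα16 and hTAAR1 / Benchmarks: DMSO vehicle as 0%, PEA at EC100 as 100% / Repeats: no replicates (n 1) / Measure: % activation from peak over basal fluorescence ratio, DMSO-to-PEA scaled / Timing: 17-24 h plating, Fluo-8 75 min 37 °C, 30 min RT / Technique: kinetic Fluo-8 calcium fluorescence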
OX1R antag-1: antagonists of human orexin 1 receptor (OX1R); Orexin/Hypocretin receptor type 1 (Homo sapiens), O43613; OX1R-expressing cells, FRET antagonist read-out; inhibition, % at 6.6 µM; 330,000 tested, 1.8% active; in the data active = inhibition mostly above about 38%, no sharp cut-off; inactive = mostly below about 40%
TAAR1 antag: human TAAR1 antagonists, primary screen, Fluo-8 calcium fluorescence, CHO RD-HGA16 cells; Trace amine-associated receptor 1 (Homo sapiens), Q96RJ0; antagonist; inhibition, % at 3 µM; 360,000 tested, 1.5% active;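 active = inhibition above a per-plate cutoff, the mean inhibition of test compounds on that plate plus 3 SD, cut at about 49% in these data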
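Material: CHO RD-HGA16 cells bearing hTAAR1; compound dosing: one-point dosing, 3 µM nominal final; schedule: dye loading 75 min at 37 °C, then 30 min room temperature; measured by: calcium fluorescence with Fluo-8; control set: vehicle and agonist controls; replication: n of 1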
OX1R antag-2: OX1R (HCRTR1) antagonists, primary screen, fluorescence, CHO/OX1R cells, Fluo-8 calcium, orexin A; 330,000 tested, 0.43% active; Fluo-8 calcium fluorescence; inhibition, % at 5 µM;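 active = inhibition above its plate's threshold, mean inhibition of all tested compounds on the plate plus 3 SD, cut at about 37% in these data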
GPR7 antagonist: GPR7 receptor antagonists, primary screen, cell-based, fluorescence, single concentration | Neuropeptides B/W receptor type 1 (Homo sapiens), P48145 | GPR7-expressing cells, fluorescence antagonist assay | inhibition, % at 4.4 µM | 290,000 tested, 1.1% active; in the data active = inhibition above about 16%, passing the limit was not always enough;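 note: cells stimulated with the agonist NPW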
Target sequence (P48145 whole entry, looked up): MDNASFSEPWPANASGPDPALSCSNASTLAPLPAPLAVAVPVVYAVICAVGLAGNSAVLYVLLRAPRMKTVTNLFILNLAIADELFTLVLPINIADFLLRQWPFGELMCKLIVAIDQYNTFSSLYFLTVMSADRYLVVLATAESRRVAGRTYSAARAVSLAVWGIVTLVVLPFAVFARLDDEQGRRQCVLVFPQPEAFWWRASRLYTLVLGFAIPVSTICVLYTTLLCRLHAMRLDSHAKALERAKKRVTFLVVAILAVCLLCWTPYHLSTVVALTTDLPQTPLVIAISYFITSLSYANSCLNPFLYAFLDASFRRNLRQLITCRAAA
OX1R HTRF conf: OX1R (HCRTR1) antagonists, confirmation, cell-based, HTRF; OX1R-expressing cells, HTRF antagonist assay; inhibition, % at 6.6 µM; shares compounds with OX1R antag-1; 1,800 tested, 49% active; in the data active = inhibition above about 55%;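 note: CHO cells expressing OX1R stimulated with orexin A at about EC80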
CHO-K1 HTRF: signal inhibition in parental CHO-K1 cells, counter-screen for OX1R antagonist project, cell-based, HTRF; shares compounds with OX1R antag-1; HTRF counterscreen; inhibition, % at 6.6 µM; 1,800 tested, 48% active; AID 493232, 2011; in the data active = inhibition above about 17%
Of the large screens only hits and unclear results are named; the others gave an inactive call (follow-up assays come after a bar, where shown). In the library only some 4.6% were active in any assay of this set; here they are far more common.

O=C(NCC(=O)N1CCN(c2ccccc2)CC1)c1ccco1	none
S=c1[nH]nc(Cc2sc(-c3ccccc3)nc2-c2ccccc2)o1	OX1R antag-1 78 | OX1R HTRF conf inactive | CHO-K1 HTRF 22
Cc1nc(S/C(C(=O)O)=C2/C(=O)Nc3ccccc32)n[nH]1	OX1R antag-1 78 | OX1R HTRF conf inactive | CHO-K1 HTRF 46
CCCc1nnc(NC(=O)Cn2c(=O)oc3ccccc32)s1	none
O=C1NC(C(=O)O)=CC(c2ccc([N+](=O)[O-])cc2)N1 (stereo not given)	OX1R antag-1 104 | OX1R HTRF conf inactive | CHO-K1 HTRF 78
O=C(N/N=C/c1ccc([N+](=O)[O-])o1)C1CC1	OX1R antag-1 127 | OX1R HTRF conf 58 | CHO-K1 HTRF 75
COc1ccc(Br)c(C(=O)N2CCN(S(=O)(=O)c3cccs3)CC2)c1	OX1R antag-1 136 | OX1R HTRF conf inactive | CHO-K1 HTRF inactive
O=C(CCN1C(=O)c2cccc3cccc(c23)C1=O)NCC1CCCO1 (stereo not given)	OX1R antag-1 92 | OX1R HTRF conf inactive | CHO-K1 HTRF 40
COc1ccc(/C=N/NC(=O)c2cc(C)on2)c2ccccc12	OX1R antag-1 87 | OX1R HTRF conf 65 | CHO-K1 HTRF inactive
Cc1cccnc1NC(=O)c1ccc([N+](=O)[O-])o1	OX1R antag-1 116 | OX1R HTRF conf inactive | CHO-K1 HTRF 58
Cc1nonc1C(=O)N/N=C/c1ccc([N+](=O)[O-])o1	OX1R antag-1 144 | OX1R HTRF conf inactive | CHO-K1 HTRF 81
O=C(Nn1cnnc1)c1cc([N+](=O)[O-])cc([N+](=O)[O-])c1	OX1R antag-1 113 | OX1R HTRF conf 66 | CHO-K1 HTRF 84
C/C(=N\NC(=O)c1cc(-c2ccc(Cl)s2)[nH]n1)c1ccncc1	none
O=C(Cc1ccsc1)NNC(=O)c1ccccc1Cl	none (no result: GPR7 antagonist)
CCN(C(=O)COC(=O)c1cc(S(=O)(=O)Nc2c(C)n(C)n(-c3ccccc3)c2=O)ccc1Cl)C1CCCCC1	OX1R antag-1 80 | OX1R HTRF conf 86 | CHO-K1 HTRF inactive
CN1C(=O)/C(=C2\SC(=S)N(C(CCC(=O)O)C(=O)O)C2=O)c2ccccc21 (stereo not given)	OX1R antag-1 142 | OX1R HTRF conf 57 | CHO-K1 HTRF 102
O=C(CN1C(=O)S/C(=C/c2cccs2)C1=O)N1CCOCC1	OX1R antag-1 86 | OX1R HTRF conf inactive | CHO-K1 HTRF 29
CCCCNC1=CC(=O)C(=O)c2ccccc21	OX1R antag-1 161 | OX1R HTRF conf 88 | CHO-K1 HTRF 101
Cc1cc(NC(=O)Nc2ccc(Cl)cc2)no1	none
CCOC(=O)C1=CC[C@]2(C)c3c(c4ccccc4n3C)C(=O)C1N2C	none (no result: GPR7 antagonist)
COc1ccc(-c2cc(C(F)(F)F)n3ncc(C(=O)O)c3n2)cc1OC	OX1R antag-1 82 | OX1R HTRF conf inactive | CHO-K1 HTRF 55
Cc1c(NS(=O)(=O)c2cccc(C(=O)NCc3ccc(Cl)cc3)c2)c(=O)n(-c2ccccc2)n1C	OX1R antag-1 84 | OX1R HTRF conf 84 | CHO-K1 HTRF inactive
COc1cc(CCc2ccccc2)c(C(=O)O)c(O)c1CC=C(C)C	none (no result: CHO parental Ca, OX1R antag-1, OX1R antag-2, GPR7 antagonist)
CCN1CCN(C(=O)c2cc(COc3ccc4ncccc4c3)on2)CC1	none
O=C1CCC(C(=O)NCCN2C(=O)S/C(=C\c3cccnc3)C2=O)=NN1	OX1R antag-1 106 | OX1R HTRF conf inactive | CHO-K1 HTRF 59
CCCCCn1nc(C(=O)N2CCc3ccccc32)c2ccccc2c1=O	none (no result: GPR7 antagonist)
O=C(CCN1C(=O)c2cccc3cccc(c23)C1=O)N1CCOCC1	OX1R antag-1 80 | OX1R HTRF conf inactive | CHO-K1 HTRF 64
Fc1cccc(Cl)c1CNCc1cccnc1	none
C/C=N/NC(=O)c1cc(Br)ccc1O	OX1R antag-1 77 | OX1R HTRF conf inactive | CHO-K1 HTRF inactive
Cc1ccc2c(c1)N(CCC(=O)NCC1COc3ccccc3O1)C(=O)CO2 (stereo not given)	none
O=C1c2cc(S(=O)(=O)NCCO)ccc2-c2ccc(S(=O)(=O)NCCO)cc21	OX1R antag-1 79 | OX1R HTRF conf 61 | CHO-K1 HTRF 64
O=C(O)CN1C(=O)/C(=C\c2cn(CC(=O)N3CCOCC3)c3ccccc23)SC1=S	OX1R antag-1 100 | OX1R HTRF conf inactive | CHO-K1 HTRF 49
CCN(CCCNC(=O)C1CCC(=O)N1C(C)C)c1cccc(C)c1 (stereo not given)	none
CCOC(CNC(=O)Cc1c(C)nc2c(-c3ccccc3)c(C)nn2c1C)OCC	none
Clc1cccc(CNc2nc(-c3cccnc3)nc3ccccc23)c1	none (no result: CHO parental Ca, OX1R antag-1, OX1R antag-2)
COc1cccc(NC(=O)c2ocnc2C)c1	none
O=C(CCN1C(=O)c2cccc3cccc(c23)C1=O)NC1CCS(=O)(=O)C1 (stereo not given)	OX1R antag-1 79 | OX1R HTRF conf inactive | CHO-K1 HTRF 54
CNC(=S)N1CCN(c2ccc([N+](=O)[O-])cc2)CC1	none
O=C(Nc1ccc(N2CCOCC2)cc1)c1ccc([N+](=O)[O-])o1	OX1R antag-1 95 | OX1R HTRF conf inactive | CHO-K1 HTRF inactive
COc1ccccc1-c1noc(CCC(=O)Nc2cccc(C)c2)n1	none
CC[n+]1c(/C=C/c2ccc(N(C)C)cc2)ccc2ccccc21	OX1R antag-1 94 | OX1R HTRF conf 82 | CHO-K1 HTRF 103
CCC(=O)Nc1ccc(N2CCN(C(=O)c3cccs3)CC2)cc1	none
Cc1cc(/C=N/NC(=O)C(=O)NCc2ccccn2)c(C)n1-c1ccccc1	none
O=C1C(NS(=O)(=O)c2ccc(Cl)cc2)=C(N2CCCCC2)C(=O)c2ccccc21	OX1R antag-1 111 | OX1R HTRF conf inactive | CHO-K1 HTRF 41
COc1ccccc1NC(=O)/C=C/c1ccc2c(c1)OCO2	none
O=c1c2ccccc2sn1-c1ccc(S(=O)(=O)N2CCCC2)cc1	none
COc1cccc2cc(-c3cn4ccc(C)cc4n3)c(=O)oc12	OX1R antag-1 86 | OX1R HTRF conf 91 | CHO-K1 HTRF inactive
CN(C)S(=O)(=O)c1cccc2c1C(=O)c1ccccc1C2=O	OX1R antag-1 105 | OX1R HTRF conf inactive | CHO-K1 HTRF inactive
Oc1ccccc1C1=NN(c2ccccc2)C(c2ccc(F)cc2)C1 (stereo not given)	none (no result: CHO parental Ca, OX1R antag-1, OX1R antag-2)
